“And” between values parts separate entries of the source, which are not always exact repeats. Equal entries are not always repeated.
Experiments:
Format in all cases: functional
Mus musculus [1] = assay: In vivo antimalarial activity in mice (Mus musculus) against chloroquine-sensitive Plasmodium berghei N after subcutaneous administration
[2] = In vitro antimalarial activity against chloroquine-sensitive NF54 strain of Plasmodium falciparum (Experiment 2)
Procedure, shortened: (§1)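 Run in quadruplicate with fitted concentration-response curves (R2 ≥0.985). Artemisinin was run as a concurrent control.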

[3] = In vitro antimalarial activity against chloroquine-sensitive NF54 strain of Plasmodium falciparum (Experiment 1); procedure, shortened: as §1
Mus musculus [4] = assay: In vivo antimalarial activity in mice (Mus musculus) against chloroquine-sensitive Plasmodium berghei N after oral administration
Mus musculus [5] = assay: In vivo antimalarial activity in mice (Mus musculus) against chloroquine-resistant Plasmodium yoelii species. NS after subcutaneous administration
[6] = In vitro antimalarial activity against chloroquine-sensitive NF54 strain of Plasmodium falciparum; procedure, shortened: as §1
Mus musculus [7] = assay: Number of mice survived in a group of 18 mice after injecting single intraperitoneal dose of 500 mg/kg (single dose of 250 mg/kg did not cause mice mortality)
Procedure, shortened: (§2)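 Male CD-1 mice in groups of 18 received a single intraperitoneal dose (250, 500 or 1000 mg/kg) of the reference. Survival was scored. Clinical signs such as ruffled fur, hypoactivity and hunched posture were also recorded.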

Mus musculus [8] = assay: Number of mice survived in a group of 18 mice after injecting single intraperitoneal dose of 1000 mg/kg (single dose of 250 mg/kg did not cause mice mortality); procedure, shortened: as §2
Mus musculus [9] = organism: Mus musculus; assay: Dose at which all the mice (from 4 groups) demonstarted 100% survival and normal expected body weight gain after injecting with compound for 14 days
Procedure, shortened: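 Male CD-1/ICR mice in groups of at least 4, given a single intramuscular injection into rear-limb muscle (at most 0.05 mL per site). Test articles were dissolved or suspended at 5% in sesame oil; a vehicle group was included. Doses ranged from 85 to about 400 mg/kg. Survival and body weight gain were followed for 14 days.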

Compound: C[C@@H]1CC[C@H]2[C@@H](C)C(=O)O[C@@H]3O[C@@]4(C)CC[C@@H]1[C@]32OO4 [ARTEMISININ]
- ED50 (Mus musculus [1]): 0.95 mg kg-1 5day-1
- ED90 (Mus musculus [1]): 2.5 mg kg-1 5day-1
- IC50 [2]: 8.9 nM
- IC50 [3]: 8.7 nM
- ED50 (Mus musculus [4]): 5 mg kg-1 5day-1
- ED90 (Mus musculus [4]): 14 mg kg-1 5day-1
- ED50 (Mus musculus [5]): 5.8 mg kg-1 5day-1
- ED90 (Mus musculus [5]): 10 mg kg-1 5day-1

Compound: CCN(CC)CCCC(C)Nc1ccnc2cc(Cl)ccc12 (stereo not given) [CHLOROQUINE]
- ED50 (Mus musculus [1]): 1 mg kg-1 5day-1
- ED90 (Mus musculus [1]): 1.2 mg kg-1 5day-1
- ED50 (Mus musculus [4]): 1.9 mg kg-1 5day-1
- ED90 (Mus musculus [4]): 2.3 mg kg-1 5day-1
- ED50 (Mus musculus [5]): 2.4 mg kg-1 5day-1
- ED90 (Mus musculus [5]): 56 mg kg-1 5day-1

Compound: CC1CCC2CC1OO[C@@]2(C)CS(=O)(=O)c1ccccc1 (stereo not given in full)
- IC50 [6]: 17 nM

Compound: CC1(O)CCC2CC1OO[C@]2(C)CS(=O)(=O)c1ccc(F)cc1 (stereo not given in full)
- IC50 [6]: 52 nM

Compound: CC1(O)CCC2CC1OO[C@]2(C)CS(=O)(=O)c1ccccc1 (stereo in doubt; 26a)
- IC50 [6]: 120 nM

Compound: CC1(O)C2CC(C[C@H]1O)[C@@](C)(CS(=O)(=O)c1ccccc1)OO2 (stereo not given in full)
- IC50 [6]: > 2500 nM

Compound: CO[C@H]1O[C@@H]2O[C@@]3(C)CC[C@H]4[C@H](C)CC[C@@H]([C@H]1C)[C@@]24OO3 [ARTEMETHER]
- ED50 (Mus musculus [1]): 0.5 mg kg-1 5day-1
- ED90 (Mus musculus [1]): 1.1 mg kg-1 5day-1
- No. of mice survived (Mus musculus [7]): 10
- No. of mice survived (Mus musculus [8]): 4
- ED50 (Mus musculus [4]): 3.1 mg kg-1 5day-1
- ED90 (Mus musculus [4]): 5 mg kg-1 5day-1

Compound: CC1CCC2CC1OO[C@]2(C)CS(=O)(=O)c1ccccc1 (stereo not given in full)
- IC50 [6]: 24 nM

Compound: CC1(O)C2CC(C[C@H]1OC(=O)c1ccccc1)[C@](C)(CS(=O)(=O)c1ccccc1)OO2 (stereo not given in full)
- IC50 [6]: 2500 nM

Compound: CC1(OCc2ccccc2)CCC2CC1OO[C@@]2(C)CS(=O)(=O)c1ccccc1 (stereo not given in full)
- ED50 (Mus musculus [1]): 0.8 mg kg-1 5day-1
- ED90 (Mus musculus [1]): 1.7 mg kg-1 5day-1
- IC50 [6]: 6.5 nM
- ED50 (Mus musculus [4]): 10.5 mg kg-1 5day-1
- ED90 (Mus musculus [4]): 115 mg kg-1 5day-1
- ED50 (Mus musculus [5]): 1.3 mg kg-1 5day-1
- ED90 (Mus musculus [5]): 3.8 mg kg-1 5day-1
- Dose (Mus musculus [9]): 380 mg/kg

Compound: CC(=O)OC1(C)CCC2CC1OO[C@@]2(C)CS(=O)(=O)c1ccccc1 (stereo in doubt; 45b)
- IC50 [6]: 18 nM

Compound: CCOC(=O)C(=O)OC1(C)CCC2CC1OO[C@]2(C)CS(=O)(=O)c1ccccc1 (stereo not given in full)
- IC50 [6]: 140 nM

Compound: COc1ccc(COC2(C)CCC3CC2OO[C@@]3(C)CS(=O)(=O)c2ccccc2)cc1 (stereo not given in full)
- ED50 (Mus musculus [1]): 1.3 mg kg-1 5day-1
- ED90 (Mus musculus [1]): 2.3 mg kg-1 5day-1
- IC50 [6]: 14 nM
- ED50 (Mus musculus [5]): 4.8 mg kg-1 5day-1
- ED90 (Mus musculus [5]): 8.3 mg kg-1 5day-1

Compound: C[C@@H]1C(=O)C[C@H]2C[C@@H]1OO[C@@]2(C)/C=C\c1ccc(C(F)(F)F)cc1C(F)(F)F [ARTEFLENE]
- ED50 (Mus musculus [1]): 2.7 mg kg-1 5day-1
- ED90 (Mus musculus [1]): 3.9 mg kg-1 5day-1
- IC50 [6]: 71 nM
- ED50 (Mus musculus [4]): 10.4 mg kg-1 5day-1
- ED90 (Mus musculus [4]): 18 mg kg-1 5day-1

Compound: CC1(O)CCC2CC1OO[C@@]2(C)C[S+]([O-])c1ccccc1 (stereo not given in full)
- IC50 [6]: 150 nM

Compound: CC1(OC(=O)C(=O)N(Cc2ccccc2)Cc2ccccc2)CCC2CC1OO[C@]2(C)CS(=O)(=O)c1ccccc1 (stereo not given in full)
- IC50 [6]: 81 nM

Compound: C=C1CCC2CC1OO[C@@]2(C)CS(=O)(=O)c1ccccc1 (stereo not given in full)
- IC50 [6]: < 3220 nM

Compound: CCCCS(=O)(=O)C[C@]1(C)OOC2CC1CC(OC(=O)c1ccccc1)C2(C)O (stereo not given in full)
- IC50 [6]: 2500 nM

Compound: CCCCS(=O)(=O)C[C@@]1(C)OOC2CC1CC(OC(=O)c1ccccc1)C2(C)O (stereo not given in full)
- IC50 [6]: 500 nM

Compound: CC1(OC(=O)C(=O)N(Cc2ccccc2)Cc2ccccc2)CCC2CC1OO[C@@]2(C)CS(=O)(=O)c1ccccc1 (stereo not given in full)
- IC50 [6]: 21 nM

Compound: CCOC(=O)C(=O)OC1(C)CCC2CC1OO[C@@]2(C)CS(=O)(=O)c1ccccc1 (stereo not given in full)
- IC50 [6]: 170 nM

Compound: CC1(O)C2CC(C[C@H]1OC(=O)c1ccccc1)[C@@](C)(CS(=O)(=O)c1ccccc1)OO2 (stereo not given in full)
- IC50 [6]: 815 nM

Compound: CC1(OCc2ccccc2)CCC2CC1OO[C@]2(C)CS(=O)(=O)c1ccccc1 (stereo not given in full)
- ED50 (Mus musculus [1]): 0.43 mg kg-1 5day-1
- ED90 (Mus musculus [1]): 1.3 mg kg-1 5day-1
- IC50 [6]: 9.4 nM
- ED50 (Mus musculus [4]): 4.2 mg kg-1 5day-1
- ED90 (Mus musculus [4]): 23.5 mg kg-1 5day-1
- ED50 (Mus musculus [5]): 1 mg kg-1 5day-1
- ED90 (Mus musculus [5]): 3.1 mg kg-1 5day-1
- Dose (Mus musculus [9]): 380 mg/kg

Compound: CC1(O)C2CC(CC1OC(=O)c1ccccc1)[C@@](C)(CS(=O)(=O)c1ccccc1)OO2 (stereo not given in full)
- IC50 [6]: 170 nM

Compound: CC1(O)CCC2CC1OO[C@]2(C)C[S+]([O-])c1ccccc1 (stereo not given in full)
- IC50 [6]: 820 nM

Compound: CC(=O)OC1(C)CCC2CC1OO[C@@]2(C)C[S+]([O-])c1ccccc1 (stereo not given in full)
- IC50 [6]: 62 nM and 54 nM

From ChEMBL document CHEMBL1144930, “A short synthesis and biological evaluation of potent and nontoxic antimalarial bridged bicyclic beta-sulfonyl-endoperoxides” (J Med Chem, 2003)
